{
  "source": "paper PMC6016778",
  "about": "(Proceedings of the National Academy of Sciences of the …, 2018)",
  "key": {"HEK293T cells [1]": {"system": "HEK293T cells", "experiment": "LC3-II and p62 Western blots after peptide treatment, HEK293T cells", "type": "cell-based", "settings": "3 h", "how_it_was_run": "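HEK293T cells were treated 3 h with peptide or scrambled Tat control at 10 µM (low) or 20 µM (high) in the culture medium, without or with chloroquine. Lysates were Western blotted for LC3-I/LC3-II lipidation and p62 levels.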"}, "A549 cells": {"system": "A549 cells", "experiment": "MTT cytotoxicity / cell viability, A549 cells", "type": "cell-based", "settings": "12.5 and 25 µM, 5 h"}, "EGFR [2]": {"system": "EGFR", "experiment": "EGFR degradation assay, A549 cells", "type": "cell-based", "settings": "n = 3", "how_it_was_run": "(§1)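 Overexpression arm: cells were transfected with FLAG-UVRAG wild-type or Leu-to-Glu mutants, or vector. Cells were washed in PBS, serum-starved overnight in DMEM, then given DMEM with 20 mM Hepes, 0.2% BSA and 200 ng/mL EGF. Peptide arm: 20 µM peptide or control was added together with EGF. At each time point, 20 µg lysate was immunoblotted for EGFR, normalized to β-actin and to time 0. Three independent experiments, mean ± SEM.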"}, "[3]": {"system": "HeLa cells stably expressing GFP-LC3", "experiment": "Confocal imaging of GFP-LC3 puncta in HeLa cells stably expressing GFP-LC3", "type": "cell-based", "settings": "HeLa GFP-LC3, 3 h, n = 3", "how_it_was_run": "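HeLa cells stably expressing GFP-LC3 were treated 3 h with peptide, scrambled control or water vehicle, with or without 25 µM chloroquine. Cells were imaged by confocal microscopy and GFP-LC3 puncta per cell were counted. Values are mean ± SEM, n = 3.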"}, "[4]": {"system": "Beclin 1–Atg14L interaction", "experiment": "Co-IP of Beclin 1–Atg14L interaction, HEK293T", "type": "cell-based", "settings": "peptide 20 μM added to cell lysate"}, "EGFR [5]": {"system": "EGFR", "experiment": "EGFR degradation assay, HEK293T cells", "type": "cell-based", "settings": "n = 3", "how_it_was_run": "as §1"}, "[6]": {"system": "Beclin 1–UVRAG interaction", "experiment": "Co-IP of Beclin 1–UVRAG interaction, HEK293T", "type": "cell-based", "settings": "peptide 20 μM added to cell lysate"}, "[7]": {"system": "Beclin 1 self-association", "experiment": "Co-IP of Beclin 1 self-association", "type": "cell-based", "settings": "HEK293T", "how_it_was_run": "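HEK293T cells co-transfected with GFP- and His-tagged Beclin 1. Peptide (stock 20 mM in water) was added at 20 µM either to the culture medium 6 h after transfection or to the lysate after lysis. A scrambled, unstapled Tat-fused control peptide was used at the same concentration. His-Beclin 1 association was then probed by co-IP.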"}, "HEK293T cells [8]": {"system": "HEK293T cells", "experiment": "MTT cytotoxicity / cell viability, HEK293T cells", "type": "cell-based", "settings": "12.5 and 25 µM, 5 h"}, "EGFR [9]": {"system": "EGFR", "experiment": "EGFR degradation assay, H1975 cells", "type": "cell-based", "settings": "peptide 20 μM, 15 h after EGF, n = 3", "how_it_was_run": "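H1975 cells were serum-starved overnight in DMEM, then stimulated with 200 ng/mL EGF in DMEM with 20 mM Hepes and 0.2% BSA, together with 20 µM peptide or scrambled control. At each time point, 20 µg lysate was immunoblotted for EGFR. EGFR was normalized to β-actin and to time 0, from three independent experiments.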"}, "[10]": {"molecular_target": "Beclin 1 coiled-coil domain (Rattus norvegicus, UniProt Q91XJ1)", "experiment": "ITC binding of designed peptides to Beclin 1 coiled-coil domain"}, "UVRAG coiled-coil domain [11]": {"molecular_target": "UVRAG coiled-coil domain", "sequence (Q8K245 whole entry, the tested form may be a part)": "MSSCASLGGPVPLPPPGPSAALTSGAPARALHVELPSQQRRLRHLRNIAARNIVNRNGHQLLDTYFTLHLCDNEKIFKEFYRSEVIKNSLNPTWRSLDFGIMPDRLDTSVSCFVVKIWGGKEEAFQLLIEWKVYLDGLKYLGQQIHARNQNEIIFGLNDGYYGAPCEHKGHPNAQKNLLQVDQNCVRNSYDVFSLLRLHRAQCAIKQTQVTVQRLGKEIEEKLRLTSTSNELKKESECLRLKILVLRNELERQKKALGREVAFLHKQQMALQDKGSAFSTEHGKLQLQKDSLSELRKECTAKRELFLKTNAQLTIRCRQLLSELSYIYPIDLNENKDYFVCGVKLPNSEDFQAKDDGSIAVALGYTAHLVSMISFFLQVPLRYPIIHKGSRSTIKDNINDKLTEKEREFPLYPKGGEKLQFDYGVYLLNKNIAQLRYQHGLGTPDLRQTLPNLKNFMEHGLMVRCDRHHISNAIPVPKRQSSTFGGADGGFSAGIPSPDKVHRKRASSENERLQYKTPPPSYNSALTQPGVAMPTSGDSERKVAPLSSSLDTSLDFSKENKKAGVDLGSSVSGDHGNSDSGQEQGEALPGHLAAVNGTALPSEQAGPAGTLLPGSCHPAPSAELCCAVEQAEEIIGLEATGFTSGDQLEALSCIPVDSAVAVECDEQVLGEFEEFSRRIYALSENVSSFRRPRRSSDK", "experiment": "ITC"}, "UVRAG coiled-coil domain [12]": {"molecular_target": "UVRAG coiled-coil domain", "experiment": "ITC", "remark": "listed apart in the source"}, "[13]": {"system": "endogenous Beclin 1; EGFR", "settings": "EGF-stimulated endocytic transport and lysosomal degradation of EGFR; cited from earlier work"}, "UVRAG coiled-coil domain [14]": {"system": "UVRAG coiled-coil domain", "type": "binding", "settings": "ITC, relative to wild type"}},
  "note": "Read-outs that look alike come from different tables or passages of the source. Positions of bridges follow the written chain, without caps; N, C: chain ends. Non-standard residues stand in square brackets, D forms with d. Residues, ends and D or L forms follow the SMILES beside them. R8 = C=CCCCCCC[C@@](C)(N)C(=O)O; S5 = C=CCCC[C@](C)(N)C(=O)O",
  "data": [
    {"molecule": "CCN(CC)CCCC(C)Nc1ccnc2cc(Cl)ccc12", "note": "(stereo not drawn) [CQ, chloroquine, reference compound]", "values": [
      {"measurement": "p62 level with CQ treatment", "setting": "HEK293T cells [1]; with CQ, even with Tat-SP4", "result": "elevated the p62 level"}
    ]},
    {"molecule": "CC[C@H](C)[C@H](NC(=O)[C@H](CC(C)C)NC(=O)[C@H](CCCNC(=N)N)NC(=O)[C@H](CCCNC(=N)N)NC(=O)[C@H](CCCNC(=N)N)NC(=O)[C@H](CCCNC(=N)N)NC(=O)[C@H](CCC(N)=O)NC(=O)[C@H](CCCNC(=N)N)NC(=O)[C@H](CCCNC(=N)N)NC(=O)[C@H](CCCCN)NC(=O)[C@H](CCCCN)NC(=O)[C@H](CCCNC(=N)N)NC(=O)CNC(=O)[C@H](Cc1ccc(O)cc1)NC(C)=O)C(=O)N[C@@H](CO)C(=O)N[C@@H](CCC(=O)O)C(=O)N[C@@H](CC(C)C)C(=O)N[C@]1(C)CCCCCCC=CCCC[C@@](C)(C(=O)N[C@@H](C)C(N)=O)NC(=O)[C@H](CCCNC(=N)N)NC(=O)[C@H](CCC(N)=O)NC(=O)[C@H](CCCCN)NC(=O)[C@H](CCC(=O)O)NC(=O)[C@H](CCCNC(=N)N)NC(=O)[C@H](CC(=O)O)NC1=O", "note": "[Tat-SP4] (Ac-YGRKKRRQRRRRLISEL[R8]DREKQR[S5]A-NH2; staple 18-25)", "values": [
      {"measurement": "cytotoxicity (MTT)", "setting": "A549 cells", "result": "negligible cytotoxicity"},
      {"measurement": "EGFR remaining", "setting": "EGFR [2]; A549, peptide 20 μM, 2 h after EGF", "result": "~75", "unit": "%"},
      {"measurement": "EGFR remaining", "setting": "EGFR [2]; A549, peptide 20 μM, 5 h after EGF", "result": "~25", "unit": "%"},
      {"measurement": "increase in GFP-LC3 dot numbers (autophagosomes)", "setting": "[3]; absence of CQ", "result": "approximately twofold"},
      {"measurement": "increase in GFP-LC3 dot numbers (autophagosomes)", "setting": "[3]; presence of 25 μM CQ", "result": "approximately twofold"},
      {"measurement": "endogenous Beclin 1 pulled down by Atg14L-GFP", "setting": "[4]", "result": "significantly enhanced"},
      {"measurement": "EGFR remaining", "setting": "EGFR [5]; peptide 20 μM, 60 min post EGF (200 ng/mL)", "result": "~30", "unit": "%"},
      {"measurement": "endogenous Beclin 1 pulled down by FLAG-UVRAG", "setting": "[6]", "result": "significantly more endogenous Beclin 1"},
      {"measurement": "Beclin 1 self-association (His-Beclin 1 pulled down by GFP-Beclin 1)", "setting": "[7]; peptide 20 μM added to cell lysate", "result": "moderately reduced"},
      {"measurement": "Beclin 1 self-association (His-Beclin 1 pulled down by GFP-Beclin 1)", "setting": "[7]; peptide 20 μM added to cell medium 6 h posttransfection", "result": "more prominent"},
      {"measurement": "increase in LC3-II level", "setting": "HEK293T cells [1]; 10 μM, with CQ, n = 3", "result": "approximately threefold"},
      {"measurement": "increase in LC3-II level", "setting": "HEK293T cells [1]; 10 μM, without CQ, n = 3", "result": "approximately twofold"},
      {"measurement": "increase in LC3-II level", "setting": "HEK293T cells [1]; 20 μM, with CQ, n = 3", "result": "approximately fivefold"},
      {"measurement": "increase in LC3-II level", "setting": "HEK293T cells [1]; 20 μM, without CQ, n = 3", "result": "approximately threefold"},
      {"measurement": "reduction of p62 level", "setting": "HEK293T cells [1]; without CQ, n = 3", "result": "~50", "unit": "%"},
      {"measurement": "cytotoxicity (MTT)", "setting": "HEK293T cells [8]", "result": "negligible cytotoxicity"},
      {"measurement": "EGFR degradation", "setting": "EGFR [9]", "result": "~50", "unit": "%"},
      {"measurement": "Kd", "setting": "[10]", "result": "~6.8", "unit": "µM"}
    ]},
    {"molecule": "CC[C@H](C)[C@H](NC(=O)[C@H](CC(C)C)NC(=O)[C@H](CC(C)C)NC(=O)[C@H](CCCNC(=N)N)NC(=O)[C@H](CCCNC(=N)N)NC(=O)[C@H](CCCNC(=N)N)NC(=O)[C@H](CCC(N)=O)NC(=O)[C@H](CCCNC(=N)N)NC(=O)[C@H](CCCNC(=N)N)NC(=O)[C@H](CCCCN)NC(=O)[C@H](CCCCN)NC(=O)[C@H](CCCNC(=N)N)NC(=O)CNC(=O)[C@H](Cc1ccc(O)cc1)NC(C)=O)C(=O)N[C@@H](CO)C(=O)N[C@@H](CCC(=O)O)C(=O)N[C@@H](CC(C)C)C(=O)N[C@]1(C)CCCCCCC=CCCC[C@@](C)(C(=O)N[C@@H](C)C(N)=O)NC(=O)[C@H](CCCNC(=N)N)NC(=O)[C@H](CCC(N)=O)NC(=O)[C@H](CCCCN)NC(=O)[C@H](CCC(=O)O)NC(=O)[C@H](CCCNC(=N)N)NC(=O)[C@H](CC(=O)O)NC1=O", "note": "[Tat-SP9] (Ac-YGRKKRRQRRRLLISEL[R8]DREKQR[S5]A-NH2; staple 18-25; N-terminus and C-terminus assumed)", "values": [
      {"measurement": "Kd", "setting": "[10]", "result": "~56.2", "unit": "µM"}
    ]},
    {"molecule": "Beclin 1 coiled-coil domain (from UniProt Q91XJ1 174-264) (domain or fragment)", "values": [
      {"measurement": "Kd", "setting": "UVRAG coiled-coil domain [11]", "result": 3, "unit": "µM"},
      {"measurement": "Kd", "setting": "UVRAG coiled-coil domain [12]", "result": 0.3, "unit": "µM"}
    ]},
    {"molecule": "Beclin 1 coiled-coil region L210E (from UniProt Q91XJ1 174-264) (domain or fragment)", "values": [
      {"measurement": "Kd", "setting": "UVRAG coiled-coil domain [11]", "result": 10, "unit": "µM"}
    ]},
    {"molecule": "Beclin 1 coiled-coil region R203E (from UniProt Q91XJ1 174-264) (domain or fragment)", "values": [
      {"measurement": "Kd", "setting": "UVRAG coiled-coil domain [11]", "result": 10, "unit": "µM"}
    ]},
    {"molecule": "wild-type UVRAG: wild-type UVRAG (full length Mus musculus in cells; coiled-coil construct in vitro) (protein, left off: FLAG, end not stated, kept) MSASASVGGPVPQPPPGPAAALPPGSAARALHVELPSQQRRLRHLRNIAARNIVNRNGHQLLDTYFTLHLCSTEKIYKEFYRSEVIKNSLNPTWRSLDFGIMPDRLDTSVSCFVVKIWGGKENIYQLLIEWKVCLDGLKYLGQQIHARNQNEIIFGLNDGYYGAPFEHKGYSNAQKTILLQVDQNCVRNSYDVFSLLRLHRAQCAIKQTQVTVQKIGKEIEEKLRLTSTSNELKKKSECLQLKILVLQNELERQKKALGREVALLHKQQIALQDKGSAFSAEHLKLQLQKESLNELRKECTAKRELFLKTNAQLTIRCRQLLSELSYIYPIDLNEHKDYFVCGVKLPNSEDFQAKDDGSIAVALGYTAHLVSMISFFLQVPLRYPIIHKGSRSTIKDNINDKLTEKEREFPLYPKGGEKLQFDYGVYLLNKNIAQLRYQHGLGTPDLRQTLPNLKNFMEHGLMVRCDRHHTSSAIPVPKRQSSIFGGADVGFSGGIPSPDKGHRKRASSENERLQYKTPPPSYNSALAQPVTTVPSMGETERKITSLSSSLDTSLDFSKENKKKGEDLVGSLNGGHANVHPSQEQGEALSGHRATVNGTLLPSEQAGSASVQLPGEFHPVSEAELCCTVEQAEEIIGLEATGFASGDQLEAFNCIPVDSAVAVECDEQVLGEFEEFSRRIYALNENVSSFRRPRRSSDK", "values": [
      {"measurement": "endolysosomal trafficking on overexpression", "setting": "[13]", "result": "enhanced endolysosomal trafficking"},
      {"measurement": "EGFR remaining", "setting": "EGFR [2]; A549, UVRAG overexpression, 3 h after EGF (200 ng/mL)", "result": "~40", "unit": "%"},
      {"measurement": "EGFR remaining", "setting": "EGFR [2]; A549, UVRAG overexpression, 5 h after EGF (200 ng/mL)", "result": "~5", "unit": "%"},
      {"measurement": "EGFR remaining", "setting": "EGFR [5]; UVRAG overexpression, 120 min post EGF (200 ng/mL)", "result": "~10", "unit": "%"}
    ]},
    {"molecule": "R203E (protein) DSEQLQRELKELALEEERLIQELEDVEKNEKVVAENLEKVQAEAERLDQEEAQYQREYSEFKRQQLELDDELKSVENQMRYAQMQLDKLKK", "values": [
      {"measurement": "reduction of binding affinity of Beclin 1–UVRAG interaction", "setting": "UVRAG coiled-coil domain [14]", "result": "approximately three- to fivefold"}
    ]},
    {"molecule": "L210E (protein) DSEQLQRELKELALEEERLIQELEDVEKNRKVVAENEEKVQAEAERLDQEEAQYQREYSEFKRQQLELDDELKSVENQMRYAQMQLDKLKK", "values": [
      {"measurement": "reduction of binding affinity of Beclin 1–UVRAG interaction", "setting": "UVRAG coiled-coil domain [14]", "result": "approximately three- to fivefold"}
    ]}
  ]
}
